This passage reports Activity results from ChEMBL document CHEMBL3271938, “Podophyllotoxin analogs. 1. Synthesis and biological evaluation of certain trans-2-aryl-trans-6-hydroxymethyl-3-cyclohexenecarboxylic acid gamma-lactones as antimitotic agents” (1976).

Assay [1] deals with P815. The assay is described as follows: Inhibition of colony formation in mouse P815 cells assessed as percentage of colony forming cell at 5 uM after 7 days by microscopic analysis relative to control. It counts as functional. The arrangement: scale not given: the % may be the effect or the level left. The method in brief: (§1)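 P-815 mastocytoma cells, passaged in vitro, plated at 1 × 10^3 cells in 1.0 ml of 0.3% agar. Medium was McCoy's 5A with supplements, 10^-4 M dithiothreitol, 10% fetal calf and 5% horse serum. Compound came from a 1 mM stock in Me2SO/EtOH saline, diluted serially 1:10. Incubated 7 days at 37°C under 12% CO2/8% O2; colonies counted microscopically as % of control.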

Assay [2] can be described thus: Inhibition of colony formation in BDF1 mouse bone marrow cells assessed as percentage of colony forming cell at 50 uM after 7 days by microscopic analysis relative to control. The assay is classed as functional. Also on record: scale not given: the % may be the effect or the level left. The method in brief: (§2)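 Femoral marrow from female BDF1 mice (8-12 weeks) was dispersed and 1 × 10^5 cells plated in 1.0 ml of 0.3% agar. Medium was McCoy's 5A with supplements, 10^-4 M dithiothreitol, 10% fetal calf and 5% horse serum, plus L-cell CSF. Compound came from a 1 mM stock in Me2SO/EtOH saline, diluted serially 1:10. Incubated 7 days at 37°C under 12% CO2/8% O2; colonies counted microscopically as % of control.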

Assay [3] can be described thus: Inhibition of colony formation in BDF1 mouse bone marrow cells assessed as percentage of colony forming cell at 0.5 uM after 7 days by microscopic analysis relative to control. It counts as functional. The arrangement: scale not given: the % may be the effect or the level left. The gist of the method: as §2
The test system of assay [4] is P815. The assay is described as follows: Inhibition of colony formation in mouse P815 cells assessed as percentage of colony forming cell at 0.5 uM after 7 days by microscopic analysis relative to control. The arrangement: scale not given: the % may be the effect or the level left. It counts as functional. The method in brief:
as §1

Assay [5] has as its target T1, Tubulin (Bos taurus) (UniProt Q6B856+Q862L2+Q862F3). The assay is described as follows: Displacement of [3H]colchicine from bovine brain tubulin at 200 uM after 90 mins by liquid scintillation counting in presence of 10 uM [3H]colchicine.
In assay [6] the target is T1, Tubulin (Bos taurus). The assay is described as follows: Displacement of [3H]colchicine from bovine brain tubulin at 100 uM after 90 mins by liquid scintillation counting in presence of 10 uM [3H]colchicine. In general terms: Loss of bound radioactivity is the signal in a displacement assay; it reports binding, not function.
Assay [7] addresses T1, Tubulin (Bos taurus). Nature of the assay: Displacement of [3H]colchicine from bovine brain tubulin at 50 uM after 90 mins by liquid scintillation counting in presence of 10 uM [3H]colchicine.
Assay [8] concerns P815. Nature of the assay: Inhibition of colony formation in mouse P815 cells assessed as percentage of colony forming cell at 50 uM after 7 days by microscopic analysis relative to control. The assay is classed as functional. Also on record: scale not given: the % may be the effect or the level left. The gist of the method: as §1
The nature of assay [9]: Inhibition of colony formation in BDF1 mouse bone marrow cells assessed as percentage of colony forming cell at 5 uM after 7 days by microscopic analysis relative to control. It counts as functional. The arrangement: scale not given: the % may be the effect or the level left. The gist of the method: as §2
Assay [10] addresses T1, Tubulin (Bos taurus). The assay is described as follows: Displacement of [3H]colchicine from bovine brain tubulin at 20 uM after 90 mins by liquid scintillation counting in presence of […].
In assay [11] the target is T1, Tubulin (Bos taurus). Nature of the assay: Displacement of [3H]colchicine from bovine brain tubulin at 10 uM after 90 mins by liquid scintillation counting in presence of 10 uM [3H]colchicine.
Assay [12] has as its target T1, Tubulin (Bos taurus). Nature of the assay: Displacement of [3H]colchicine from bovine brain tubulin at 40 uM after 90 mins by liquid scintillation counting in presence of 10 uM [3H]colchicine.
Assay [13] deals with T1, Tubulin (Bos taurus). The assay is described as follows: Displacement of [3H]colchicine from bovine brain tubulin at 60 uM after 90 mins by liquid scintillation counting in presence of 10 uM [3H]colchicine.
Assay [14] can be described thus: Inhibition of colony formation in BDF1 mouse bone marrow cells assessed as percentage of colony forming cell at 5 nM after 7 days by microscopic analysis relative to control. It counts as functional. Also on record: scale not given: the % may be the effect or the level left. The gist of the method:
as §2

For assay [15], the system named is P815. Nature of the assay: Inhibition of colony formation in mouse P815 cells assessed as percentage of colony forming cell at 5 nM after 7 days by microscopic analysis relative to control. The assay is classed as functional. The arrangement: scale not given: the % may be the effect or the level left. The method in brief:
as §1

The test system of assay [16] is P815. Nature of the assay: Inhibition of colony formation in mouse P815 cells assessed as percentage of colony forming cell at 50 nM after 7 days by microscopic analysis relative to control. It counts as functional. The arrangement: scale not given: the % may be the effect or the level left. The gist of the method: as §1
A short description of assay [17]: Inhibition of colony formation in BDF1 mouse bone marrow cells assessed as percentage of colony forming cell at 50 nM after 7 days by microscopic analysis relative to control. It counts as functional. The arrangement: scale not given: the % may be the effect or the level left. The gist of the method: as §2

With `COc1cc([C@H]2C=CC[C@@H]3C(=O)OC[C@H]32)cc(OC)c1OC`, the Activity in assay [1] was 95%; in assay [2], 135%; in assay [3] it was 90%; in [4] it was 89%; in assay [5], 8690 cpm; in [6], 11500 cpm. Moreover, the Activity in assay [7] turned out to be 11900 cpm; in [8] it was 109%; in assay [9], 74%; in assay [10], 9070 cpm.
Consider `O=C1OC[C@H]2CC=C[C@H](c3ccccc3)[C@H]12`, for which the Activity in assay [1] worked out at 75%; in [2], 107%; in assay [3], 96%; in [4], 74%; in assay [11] it was 12200 cpm; in [6], 15500 cpm. Besides, the Activity in assay [12] is 15600 cpm; in assay [8], 93%; in assay [9], 95%; in [13] it was 18500 cpm.
With `COc1cc([C@H]2C=CC[C@@H]3COC(=O)[C@H]32)cc(OC)c1OC` (relative stereo), the Activity in assay [1] was determined as 42%; in assay [2], 75%; in assay [3], 35%; in assay [4], 84%; in assay [11], 17000 cpm; in assay [6], 15200 cpm. Moreover, the Activity turned out to be 15500 cpm in assay [12], 9% in assay [8], 105% in assay [9] and 14600 cpm in assay [13].
For the compound `COc1cc([C@H]2C=CC[C@@H]3C(=O)OC[C@@H]32)cc(OC)c1OC` (relative stereo), the Activity in assay [1] is 89%; in assay [2], 55%; in [3], 75%; in assay [4], 81%; in assay [11], 18500 cpm; in assay [6] it was 18200 cpm. In addition, the Activity came out at 11600 cpm in [12], 178% in assay [8], 73% in assay [9] and 18400 cpm in assay [13].
For the compound `O=C1OC[C@H]2CC=C[C@H](c3ccccc3)[C@@H]12` (relative stereo), the Activity was 1320 cpm in [11], 13600 cpm in assay [6], 12300 cpm in [12] and 13900 cpm in assay [13].
Turning to `O=C1OC[C@H]2CC=C[C@H](c3ccc4c(c3)OCO4)[C@H]12`, the Activity amounted to 86% in assay [1]; 170% in assay [2]; 87% in assay [3]; 101% in [4]; 16000 cpm in assay [11]; 19600 cpm in [6]. In addition, the Activity in assay [12] turned out to be 20100 cpm; in assay [8], 143%; in [9] it was 143%; in assay [13], 18200 cpm.
`O=C1OC[C@H]2CC=CC[C@H]12`: the Activity in assay [1] is 95%; in assay [2] it was 106%; in assay [3] it was 102%; in [4], 102%; in assay [11], 15500 cpm; in [6], 14700 cpm. In addition, the Activity is 14900 cpm in assay [12], 112% in assay [8], 91% in assay [9] and 15200 cpm in assay [13].
Regarding `O=C1OC[C@H]2CC=C[C@H](c3ccc4c(c3)OCO4)[C@@H]12`, the Activity in assay [1] is 112%; in assay [2], 115%; in assay [3], 97%; in [4], 89%; in assay [11], 17600 cpm; in assay [6], 12400 cpm. Moreover, the Activity in assay [12] amounted to 17600 cpm; in [8] it was 138%; in assay [9], 105%; in [13] it was 17300 cpm.
With `O=C1OC[C@@H]2[C@@H]1CC=C[C@@H]2c1ccc2c(c1)OCO2`, the Activity in [1] came to 61%; in [2], 166%; in assay [3], 104%; in [4], 100%; in [11] it was 17400 cpm; in assay [6], 16700 cpm. In addition, the Activity in [12] was 16700 cpm; in [8], 169%; in [9] it was 135%; in [13], 15600 cpm.
With `O=C1OC[C@H]2[C@@H]1CC=C[C@@H]2c1ccccc1` (relative stereo), the Activity came to 15800 cpm in assay [11], 13100 cpm in assay [6], 14800 cpm in assay [12] and 5380 cpm in [13].
With `O=C1OC[C@H]2[C@@H]1CC=C[C@@H]2c1ccc2c(c1)OCO2`, the Activity is 98% in assay [1]; 121% in assay [2]; 103% in [3]; 71% in [4]; 19000 cpm in assay [11]; 17000 cpm in assay [6]. In addition, the Activity amounted to 16700 cpm in assay [12], 106% in assay [8], 105% in assay [9] and 17000 cpm in assay [13].
For `O=C1OC[C@H]2CC=CC[C@@H]12`, the Activity is 69% in assay [1]; 114% in assay [2]; 106% in assay [3]; 93% in assay [4]; 15800 cpm in assay [11]; 14100 cpm in assay [6]. Besides, the Activity in assay [12] was found to be 16800 cpm; in [8], 111%; in assay [9] it was 103%; in assay [13] it was 15900 cpm.
For the compound `COc1cc([C@@H]2c3cc4c(cc3[C@H](O)[C@H]3COC(=O)[C@H]23)OCO4)cc(OC)c1OC` [PODOFILOX], the Activity in assay [14] stood at 95%; in assay [15], 91%; in assay [3], 0%; in assay [4], 0%; in [16] it was 0%; in assay [17], 1%.
